Experimental data reported in ChEMBL document CHEMBL1124511, “N-(cyclohexylcarbonyl)-D-phenylalanines and related compounds. A new class of oral hypoglycemic agents. 2” (1989).

organism: Mus musculus; assay: Hypoglycemic activity causing more than a 20% blood glucose decrease in fasting mice; type: functional; settings: not given
In short: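 Male ICR-CD1 mice, 5 weeks old, 18 h fasted, groups of five. Oral dosing as a suspension in 0.5% (carboxymethyl)cellulose–0.14 M NaCl, 1 mL/kg; vehicle control run in parallel. Carotid blood taken at 1 h; glucose by glucose-oxidase-peroxidase. Student's t test (p < 0.05). Value is the lowest dose giving >20% glucose decrease.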

Row | Structure (SMILES) | Minimum effective hypoglycemic dose [mg/kg]
1 | CC(C)[C@H]1CC[C@H](C(=O)N[C@@H](Cc2ccccc2)C(=O)OCc2ccccc2)CC1 | 25
2 | CC[C@H]1CC[C@H](C(=O)N[C@H](Cc2ccccc2)C(=O)O)CC1 | 25
3 | C[C@H]1CC[C@H](C(=O)N[C@H](Cc2ccccc2)C(=O)O)CC1 | 25
4 | CC(C)(C)[C@H]1CC[C@H](C(=O)N[C@H](Cc2ccccc2)C(=O)O)CC1 | 6.3
5 | CCC[C@H]1CC[C@H](C(=O)N[C@H](Cc2ccccc2)C(=O)O)CC1 | 25
6 | CCCC[C@H]1CC[C@H](C(=O)N[C@H](Cc2ccccc2)C(=O)O)CC1 | 25
7 | C=C(C)[C@@H]1CC=C(C(=O)N[C@H](Cc2ccccc2)C(=O)O)CC1 | 25
8 | O=C(N[C@H](Cc1ccccc1)C(=O)O)C1CCCCC1 | 100
9 | O=C(N[C@H](Cc1ccccc1)C(=O)O)C1CCCC1 | 50
10 | CC(C)c1ccc(C(=O)N[C@H](Cc2ccccc2)C(=O)O)cc1 | 25
11 | COC(=O)[C@H](Cc1ccccc1)NC(=O)[C@H]1CC[C@H](C(C)C)CC1 | 3.1
12 | CC(C)N(C(=O)[C@H](Cc1ccccc1)NC(=O)[C@H]1CC[C@H](C(C)C)CC1)C(C)C | 100
13 | CC(C)[C@H]1CC[C@H](C(=O)N[C@@H](Cc2ccccc2)C(=O)O)CC1 [(S)-NATEGLINIDE] | 100
14 | CC(C)[C@H]1CC[C@H](C(=O)N[C@H](Cc2ccccc2)C(=O)O)CC1 [NATEGLINIDE] | 1.6
15 | CCCCNC(=O)NS(=O)(=O)c1ccc(C)cc1 [TOLBUTAMIDE] | 25

test system: Mus musculus; assay: Percent decrease in blood glucose level, after peroral administration of 100 mg/kg of compound in mice; Inactive; type: functional; settings: route oral

Row | Structure (SMILES) | Hypoglycemic activity [%]
16 | CC(C)[C@H]1CC[C@@H](C(=O)N[C@H](Cc2ccccc2)C(=O)O)CC1 | <20
17 | O=C(N[C@H](Cc1ccccc1)C(=O)O)C1CCCCCC1 | <20
18 | CC(C)[C@H]1CC[C@H](C(=O)NCCc2ccccc2)CC1 | <20
19 | O=C(O)[C@@H](Cc1ccccc1)NC(=O)[C@H]1CC[C@H](c2ccccc2)CC1 | <20
20 | CCCCC[C@H]1CC[C@H](C(=O)N[C@H](Cc2ccccc2)C(=O)O)CC1 | <20
21 | CC(C)[C@H]1CC[C@H](C(=O)N[C@@H](Cc2ccccc2)C(N)=O)CC1 | <20
22 | O=C(N[C@H](Cc1ccccc1)C(=O)O)C1CC2CCC1C2 (stereo partly drawn) | <20
23 | O=C(N[C@H](Cc1ccccc1)C(=O)O)C1CCc2ccccc2C1 (stereo partly drawn) | <20
